Source: PubChem
In the library only some 2% were active in any assay of this set; here they are far more common.
GPR7 antag – human neuropeptides B/W receptor 1 antagonism; P48145; GPR7-expressing cells, fluorescence antagonist assay; inhibition, % at 4.4 µM; 290,000 tested, 1.1% active; in the data active means inhibition above about 16%, passing the limit was not always enough;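 further: cells stimulated with the agonist NPW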
Target sequence (P48145 whole entry, looked up): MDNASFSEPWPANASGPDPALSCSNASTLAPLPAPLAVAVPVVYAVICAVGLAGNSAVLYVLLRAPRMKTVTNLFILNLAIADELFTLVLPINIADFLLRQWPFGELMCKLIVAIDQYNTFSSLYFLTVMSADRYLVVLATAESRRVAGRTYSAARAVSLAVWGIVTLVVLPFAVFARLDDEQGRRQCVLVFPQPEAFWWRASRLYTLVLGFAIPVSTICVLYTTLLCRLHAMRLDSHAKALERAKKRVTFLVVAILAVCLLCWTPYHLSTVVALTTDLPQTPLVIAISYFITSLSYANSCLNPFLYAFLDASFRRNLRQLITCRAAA
EBNA-1 inh – blocks EBNA-1 binding to DNA; EBNA-1 DNA binding, fluorescence polarization; inhibition, % at 14.8 µM; 300,000 tested, 0.34% active; AID 1950; in the data active means inhibition above about 28%
NS3 helicase inh – inhibitors of Hepatitis C virus NS3 helicase; inhibition, % at 10.9 µM; 290,000 tested, 0.56% active; NS3 helicase DNA unwinding, Cy5 molecular beacon fluorescence;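 active means inhibition above the mean of all tested compounds plus 3 SD, set per campaign, cut at about 35% in these data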
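Material: hepatitis C virus NS3 helicase domain fragment enzyme; measured by: Cy5 fluorescence, 0 and 60 min reads; control set: DMSO and thioflavine S; incubation: 60 min unwinding reaction at 25 °C after ATP addition; read-out basis: % inhibition from 60/0 min fluorescence ratio, DMSO 0%, thioflavine S 100%; repeats: singlicate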
DNA FID counter – displaces DNA intercalator in HCV helicase counter-screen; DNA fluorescent intercalator displacement, fluorescence; inhibition, % at 7.9 µM; 290,000 tested, 0.17% active; AID 1845; in the data active means inhibition above about 37%;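 further: higher means more ethidium bromide displaced from hairpin DNA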
ZTA counter – counter-screen for EBNA-1 inhibitors: inhibitors of Epstein-Barr virus ZTA; inhibition, % at 11 µM; 320,000 tested, 0.15% active; AID 2234; P03206; ZTA-DNA binding, fluorescence polarization; in the data active means inhibition above about 33%
Target sequence (P03206 whole entry, looked up): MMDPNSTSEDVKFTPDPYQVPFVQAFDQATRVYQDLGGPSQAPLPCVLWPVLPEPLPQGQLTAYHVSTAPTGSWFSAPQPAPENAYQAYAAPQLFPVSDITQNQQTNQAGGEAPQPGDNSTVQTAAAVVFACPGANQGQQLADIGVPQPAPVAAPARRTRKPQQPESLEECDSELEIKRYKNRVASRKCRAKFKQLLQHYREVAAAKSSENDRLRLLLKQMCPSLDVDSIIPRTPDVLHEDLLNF
GPR7 antag cf – confirmation of human GPR7 antagonists. AID 1952. inhibition, % at 4.4 µM. GPR7-expressing cells, calcium fluorescence antagonist mode. shares compounds with GPR7 antag. 2,400 tested, 52% active; in the data active means inhibition above about 24%;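 further: stimulated with the GPR7 agonist NPW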
MCHR1 antagonist – antagonizes human MCHR1, a GPR7 antagonist counter-screen; shares compounds with GPR7 antag; MCHR1-expressing cells, fluorescence antagonist assay; inhibition, % at 4.4 µM; 2,400 tested, 62% active; AID 2148; in the data active means inhibition above about 22%
Hits are given with their value.

`COc1cccc(NC(=O)c2cnsn2)c1` gave GPR7 antag 25, EBNA-1 inh inactive, NS3 helicase inh inactive, DNA FID counter inactive, ZTA counter inactive, GPR7 antag cf inactive and MCHR1 antagonist inactive.
CC1(c2ccccc2Cl)NC(=O)N(CC(=O)Nc2ccc(N3CCCCC3)cc2)C1=O (stereo unspecified) was read as EBNA-1 inh inactive and ZTA counter inactive.
For Cc1ccc(C2(c3ccccc3)NC(=O)N(CC(=O)NC3(C#N)CCCC3)C2=O)cc1C (stereo unspecified) the results were ZTA counter inactive.
`CCOc1cc(C2C3=C(CC(C)(C)CC3=O)N(C)C3=C2C(=O)CC(C)(C)C3)ccc1O` gave GPR7 antag inactive, EBNA-1 inh inactive, NS3 helicase inh inactive, DNA FID counter inactive and ZTA counter inactive.
CCCN(CC(=O)Nc1cccc(Br)c1)CC(=O)Nc1ccc(F)c(F)c1F was read as GPR7 antag 23, EBNA-1 inh inactive, NS3 helicase inh inactive, DNA FID counter inactive, ZTA counter inactive, GPR7 antag cf 31 and MCHR1 antagonist 47.
Screening O=[N+]([O-])c1ccc(CN2CCC(Cc3ccccc3)CC2)cc1 returned GPR7 antag 26.1, NS3 helicase inh inactive, DNA FID counter inactive, GPR7 antag cf inactive and MCHR1 antagonist 32.9.
`CC(=O)Nc1ccc(NC(=O)/C=C/c2ccc3c(c2)OCO3)cc1` gave GPR7 antag inactive, EBNA-1 inh inactive, NS3 helicase inh inactive, DNA FID counter inactive and ZTA counter inactive.
Screening OC(COc1ccc(F)cc1Cl)CN1CCC(Cc2ccccc2)CC1 (stereo unspecified) returned GPR7 antag 42, EBNA-1 inh inactive, NS3 helicase inh inactive, DNA FID counter 39, ZTA counter inactive, GPR7 antag cf inactive and MCHR1 antagonist 43.
Screening O=C(c1ccc(Cl)cc1)C1CCCN(Cc2cccn2-c2ccccn2)C1 (stereo unspecified) returned GPR7 antag inactive, EBNA-1 inh inactive, NS3 helicase inh inactive, DNA FID counter inactive and ZTA counter inactive.
COc1cc(NC2c3ccccc3C(=O)N2Cc2ccc3c(c2)OCO3)cc(OC)c1OC (stereo unspecified) was read as GPR7 antag 26.3, EBNA-1 inh inactive, NS3 helicase inh inactive, DNA FID counter inactive, ZTA counter inactive, GPR7 antag cf inactive and MCHR1 antagonist inactive.
`CC(C)CNS(=O)(=O)c1ccc(NC(=O)Cn2nc(-c3ccc(F)cc3)ccc2=O)cc1` gave GPR7 antag 33, EBNA-1 inh inactive, NS3 helicase inh inactive, DNA FID counter inactive, ZTA counter inactive, GPR7 antag cf inactive and MCHR1 antagonist inactive.
Screening CC(C)c1ccc(NC2CCCN(C(=O)CCN3CCCCO3)C2)cc1 (stereo unspecified) returned GPR7 antag inactive, EBNA-1 inh inactive, NS3 helicase inh inactive, DNA FID counter inactive and ZTA counter inactive.
`CC(C)(C)c1ccc(OCCOc2ccc(C(C)(C)C)cc2NC=O)c(NC=O)c1` gave GPR7 antag 19.1, EBNA-1 inh inactive, NS3 helicase inh inactive, DNA FID counter inactive, ZTA counter inactive, GPR7 antag cf 29.1 and MCHR1 antagonist 71.7.
For CCC(C)N(C(=O)Cn1nnc(-c2ccc(Cl)cc2)n1)C1CCS(=O)(=O)C1 (stereo unspecified) the results were EBNA-1 inh inactive and ZTA counter inactive.
For O=C(COc1coc(CN2CCN(c3ccccc3)CC2)cc1=O)Nc1ccc(F)cc1 the results were EBNA-1 inh inactive and ZTA counter inactive.
For Cn1cccc1/C=C1\SC(=S)N(Nc2ccccc2)C1=O the results were GPR7 antag 22.3, EBNA-1 inh inactive, NS3 helicase inh inactive, DNA FID counter inactive, ZTA counter inactive, GPR7 antag cf inactive and MCHR1 antagonist 23.2.
Screening COc1ccc(C(CCNCc2ccc(F)cc2)c2ccc(F)cc2)cc1 (stereo unspecified) returned GPR7 antag 39, EBNA-1 inh inactive, NS3 helicase inh inactive, DNA FID counter inactive, ZTA counter inactive, GPR7 antag cf 50 and MCHR1 antagonist 77.
For COc1ccc(-c2cc(=O)c3ccccc3s2)cc1 the results were GPR7 antag 34.8, EBNA-1 inh inactive, NS3 helicase inh inactive, DNA FID counter inactive, ZTA counter inactive, GPR7 antag cf inactive and MCHR1 antagonist 27.1.
Screening NS(=O)(=O)c1ccc(Oc2ccc(S(N)(=O)=O)cc2)cc1 returned GPR7 antag inactive, EBNA-1 inh inactive, NS3 helicase inh inactive, DNA FID counter inactive and ZTA counter inactive.
For O=C(CCC1CC(=O)Nc2ccccc21)NCc1ccc(F)cc1 (stereo unspecified) the results were GPR7 antag 33, EBNA-1 inh inactive, NS3 helicase inh inactive, DNA FID counter inactive, ZTA counter inactive, GPR7 antag cf inactive and MCHR1 antagonist 23.
COc1cccc(Oc2ccc(S(=O)(=O)N3CCCC3)cc2[N+](=O)[O-])c1 was read as GPR7 antag 30.6, EBNA-1 inh inactive, NS3 helicase inh inactive, DNA FID counter inactive, ZTA counter inactive, GPR7 antag cf inactive and MCHR1 antagonist inactive.
`CNC(=O)CCn1nc(-c2ccc(Cl)cc2)c2ccccc2c1=O` gave GPR7 antag 24, EBNA-1 inh inactive, NS3 helicase inh inactive, DNA FID counter inactive, ZTA counter inactive, GPR7 antag cf inactive and MCHR1 antagonist inactive.
For COc1ccc(NC(=S)NNc2ccc(C(=O)O)cc2)cc1 the results were GPR7 antag inactive, EBNA-1 inh inactive, NS3 helicase inh inactive, DNA FID counter inactive and ZTA counter inactive.
Cc1cc(NC2CCCCC2)nc(NCc2ccccc2)n1 was read as GPR7 antag 23.9, EBNA-1 inh inactive, NS3 helicase inh inactive, DNA FID counter inactive, ZTA counter inactive, GPR7 antag cf 50.8 and MCHR1 antagonist 80.7.
For CN1CCN(CCOC2Cc3ccccc3Sc3ccc(Cl)cc32)CC1 (stereo unspecified) the results were GPR7 antag 23.4, EBNA-1 inh inactive, NS3 helicase inh inactive, DNA FID counter inactive, ZTA counter inactive, GPR7 antag cf 33.0 and MCHR1 antagonist 44.0.
Screening Cc1ccc(C(=O)NC2CCCc3c2cnn3-c2ccc(F)cc2F)cn1 (stereo unspecified) returned GPR7 antag inactive, EBNA-1 inh inactive, NS3 helicase inh inactive, DNA FID counter inactive and ZTA counter inactive.
`O=C(c1cc2sccc2n1Cc1ccc(F)cc1)N1CCN(c2nc3ccccc3s2)CC1` gave GPR7 antag 31.6, EBNA-1 inh inactive, NS3 helicase inh inactive, DNA FID counter inactive, ZTA counter inactive, GPR7 antag cf 28.4 and MCHR1 antagonist 38.2.
For CC(C(=O)Nc1ccc2c(c1)OCCO2)c1ccc([N+](=O)[O-])cc1 (stereo unspecified) the results were GPR7 antag 47.2, EBNA-1 inh inactive, NS3 helicase inh inactive, DNA FID counter inactive, ZTA counter inactive, GPR7 antag cf 69.6 and MCHR1 antagonist 51.4.
CC(C)(C)C(=O)NC(=S)NNC(=O)c1ccc(Cl)cc1Cl was read as GPR7 antag 32.3, EBNA-1 inh inactive, NS3 helicase inh inactive, DNA FID counter inactive, ZTA counter inactive, GPR7 antag cf 40.3 and MCHR1 antagonist 37.0.
